What all share (format): functional, cell-based
Test [1] deals with chang liver. The experiment in a line: Inhibition of cholesterol biosynthesis in human chang liver cells assessed as suppression of lanosterol. Put shortly: (§1)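 Chang liver cells (ATCC CCL 13) seeded at 5×10^4 per 15-mm dish in MEM + 10% FBS; on day 2 washed, held 4 h in serum-free Hepatozyme-SFM, pretreated 2 h with compound, then labeled acetate (2.5 μCi/well) for 2 h. Cells lysed in 0.1 N NaOH, saponified (6% KOH/MeOH), nonsaponifiable lipids extracted in n-hexane, separated by TLC (C6H6-Me2CO 19:1), radioactive spots quantified by phosphor imaging.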

Test [2] deals with chang liver. Put plainly: Inhibition of cholesterol biosynthesis in human chang liver cells assessed as suppression of cholesterol level. Summed up:
as §1

The nature of test [3]: (§2) Inhibition of cholesterol biosynthesis in human chang liver cells assessed as conversion of lanosterol into cholesterol. Summed up: as §1
Test [4] concerns chang liver. The test is described as §2. Summed up:
as §1

The values that follow come from ChEMBL document CHEMBL1144142, “Lyso-PAF analogues and lysophosphatidylcholines from the marine sponge Spirastrella abata as inhibitors of cholesterol biosynthesis” (J Nat Prod, 1999).

As a reminder, the IC50 is the point on the concentration scale where inhibition reaches its midpoint.

≈ marks a conversion by molar mass, not a printed value. Calls of active or inactive are those of the source. The calls are words filed in the database; no cut-off is given here.

For `CC[C@H](C)C(=O)O[C@H]1CCC=C2C=C[C@H](C)[C@H](CC[C@@H]3C[C@@H](O)CC(=O)O3)[C@H]21`, the result with chang liver [1] and in the test with chang liver [2] was Active.
Regarding `CCCCCCCCCCCCCC/C=C\CCOC[C@@H](O)COP(=O)([O-])OCC[N+](C)(C)C`, the IC50 in test [3] is 174 µg/mL (≈ 343 µM). Also, the Activity result in the test on chang liver [4] is “Dose-dependent effect”.
The like results for `CCCCCC/C=C\CCCCCCCCCCCC(=O)OC[C@@H](O)COP(=O)([O-])OCC[N+](C)(C)C` were, in that order, 21 µg/mL (≈ 38.2 µM) and “Dose-dependent effect”.
The like results for `CCCCCC/C=C\CCCCCCCCCCOC[C@@H](O)COP(=O)([O-])OCC[N+](C)(C)C` were, in that order, 125 µg/mL (≈ 246 µM) and “Dose-dependent effect”.
`CCCCCCC1CC1CCCCCCCCCC(=O)OC[C@@H](O)COP(=O)([O-])OCC[N+](C)(C)C` (some centres not stated): in test [3], the IC50 is 60 µg/mL (≈ 112 µM). The Activity result in the test with chang liver [4] was “Dose-dependent effect”. Also, the result in the test with chang liver [1] was inactive.
As for `CC(C)CCCCCCCCCCCCCCOC[C@@H](O)COP(=O)([O-])OCC[N+](C)(C)C`, the IC50 in test [3] came to 320 µg/mL (≈ 646 µM). The Activity entry with chang liver [4] was “Dose-dependent effect”.
On to `CCCCCCCCCCCCC/C=C\CCCOC[C@@H](O)COP(=O)([O-])OCC[N+](C)(C)C`, for which the half-inhibitory concentration (IC50) in test [3] was 121 µg/mL (≈ 238 µM). In addition, the Activity entry in the test on chang liver [4] was “Dose-dependent effect”.
Consider `CCCCCCCCCCCCCCCCOC[C@@H](O)COP(=O)([O-])OCC[N+](C)(C)C`, for which the IC50 in test [3] was 422 µg/mL (≈ 876 µM). Further, in the test with chang liver [4], the Activity result is “Dose-dependent effect”.
